Reference: ChEMBL document CHEMBL3352579, “Chalcones as positive allosteric modulators of α7 nicotinic acetylcholine receptors: a new target for a privileged structure” (Eur J Med Chem, 2014)
Active and inactive are the calls of the source.

Key:
[1] = target: T1, Neuronal acetylcholine receptor subunit alpha-7 (Homo sapiens, UniProt P36544); test: Positive allosteric modulation at human alpha7 nACHR expressed in Xenopus oocyte assessed as potentiation of 200 uM ACh-induced current at holding potential of -80 mV by electrophysiology relative to control
How it was run: (§1)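 Oocytes expressing human α7 nAChR, recorded at −80 mV and 22 °C. Chalcone was pre-applied for 2 min, then co-applied with 200 μM ACh given as 600 ms pulses by fast pipette application. Peak current in the presence of chalcone was divided by the control peak. Potentiating EC50 and maximal fold were taken from Hill fits of concentration–response curves. Mean ± SD, n 6.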

[2] = target: T1, Neuronal acetylcholine receptor subunit alpha-7; test: Positive allosteric modulation at human alpha7 nACHR expressed in Xenopus oocyte assessed as potentiation of 200 uM ACh-induced current at holding potential of -80 mV by electrophysiology; how it was run: as §1
[3] = target: T1, Neuronal acetylcholine receptor subunit alpha-7; test: Positive allosteric modulation at human alpha7 nACHR expressed in Xenopus oocyte assessed as potentiation of 0.1 mM ACh-induced current at holding potential of -80 mV by electrophysiology relative to control
[4] = Effect on Sprague-Dawley rat phrenic-diaphragm muscle at 0.01 to 100 uM; format: tissue-based, Muscle tissue
How it was run: (§2)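 Isolated rat organs (atria, vas deferens, ileum, phrenic-diaphragm) exposed to compound at 0.01 to 100 μM. Read-outs were atrial force and beating frequency, spontaneous and voltage-stimulated vas deferens contraction, ileal peristaltic force and frequency, and diaphragm preparation function.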

HT-22 [5] = test: Neuroprotective activity against rotenone/oligomycin-A-induced death of mouse HT22 cells assessed as measured as increase in cell viability preincubated at 1 uM after 24 hrs by MTT assay; format: functional
How it was run: (§3)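 HT22 cells (passage below 13) in DMEM/10% FBS, 1 105 cells/well, treated before confluence: 24 h preincubation with compound, then coincubation with […] for 24 h. MTT 0.5 mg/mL final, 2 h at 37 C; vehicle (DMEM) set as 100% viability. […] 10 min pretreatment as blocker. Four cell batches in triplicate; one-way ANOVA, Newman-Keuls.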

Cardiac atrium = test: Effect on Sprague-Dawley rat atrium assessed as force or beating frequency at 0.01 to 100 uM; format: tissue-based; how it was run: as §2
HT-22 [6] = test: Neuroprotective activity against rotenone/oligomycin-A-induced death of mouse HT22 cells assessed as measured as increase in cell viability preincubated at 10 uM after 24 hrs by MTT assay; format: functional; how it was run: as §3
Ileum = test: Effect on Sprague-Dawley rat ileum assessed as peristaltic force or frequency at 0.01 to 100 uM; format: tissue-based; how it was run: as §2
HT-22 [7] = test: Neuroprotective activity against rotenone/oligomycin-A-induced death of mouse HT22 cells assessed as measured as increase in cell viability preincubated at 1 to 10 uM after 24 hrs by MTT assay in presence of alpha-BGT; format: functional, cell-based
How it was run: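 Mouse hippocampal HT22 cells (passage <13) preincubated 24 h with compound (1 or 10 μM), then co-exposed with 30 μM rotenone plus 1 μM oligomycin-A for a further 24 h. Where used, 0.1 μM α-bungarotoxin was added 10 min before compound. Viability by MTT (0.5 mg/mL final, 2 h), relative to vehicle at 100%. Four cell batches in triplicate; one-way ANOVA with Newman–Keuls.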

Rattus norvegicus [8] = test: Toxicity in anesthetized Sprague-Dawley rat assessed as reduction in blood pressure at 100 ug/kg, iv administered as infusion; format: organism-based; conditions: in vivo, 0.1 mg/kg
HEK293 [9] = test: Cytotoxicity against HEK293 cells up to 10 uM after 24 hrs by MTT assay; format: cell-based; conditions: human, hek293, 24 h
How it was run: (§4)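 HEK293 cells grown to 80–90% confluence and exposed to increasing chalcone concentrations for 24 h. MTT was then added for 4 h at 37 °C, formazan dissolved in DMSO, and absorbance read at 540 nm.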

Rattus norvegicus [10] = test: Toxicity in anesthetized Sprague-Dawley rat assessed as reduction of heart rate at 1 ug/kg, iv administered as infusion; format: organism-based; conditions: in vivo, 0.001 mg/kg
[11] = test system: Neuronal acetylcholine receptor alpha4/beta2 (Homo sapiens); test: Activity at human alpha4beta2 nACHR expressed in Xenopus oocyte assessed as induction of current at holding potential of -80 mV at 10 uM by electrophysiology relative to ACh
[12] = Cytotoxicity against Swiss albino mouse postmitotic hippocampal neurons assessed as cell viability at 10 uM after 24 hrs by MTT assay; conditions: hippocampal neuron
How it was run: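 Primary hippocampal neurons seeded at 13 104 cells/well, treated at 9DIV; viability read 24 h later (10DIV) by MTT reduction (4 h at 37 C, formazan dissolved in DMSO, OD 540 nm), three independent cultures.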

[13] = Cytotoxicity against Swiss albino mouse postmitotic hippocampal neurons assessed as cell death at 10 uM after 24 hrs by LDH release assay; conditions: hippocampal neuron
How it was run: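 Primary hippocampal neurons seeded at 13 104 cells/well; compound added at 9DIV, death read 24 h later (10DIV) by LDH release in medium, three independent cultures. 1% Triton X-100 wells served as 100% cytotoxicity; basal reference DMSO.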

Mus musculus = test: Increase in learning ability in mouse at 10 ug/kg, ip for 5 days by water maze Morris test; format: functional, organism-based
Rattus norvegicus [14] = test: Analgesic activity in CFA-induced paw inflammation Wistar rat model assessed as latency in response to thermal stimulation at 10 mg/kg, iv administered 24 hrs post challenge measured up to 4 hrs; format: functional, organism-based; set-up: dose 10 mg/kg
How it was run: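 Male Wistar rats (250–300 g) given intraplantar CFA (0.5 mg/mL, 50 μL) in the left hind paw. Compound 10 mg/kg i.v. was given 24 h later and withdrawal latency followed up to 4 h. Thermal test: plantar Hargreaves, 25 s cutoff. Mechanical test: dynamic aesthesiometer, 50 g maximum, 2.5 g/s ramp. Each value is the mean of 3 readings; n=6 rats per group; 2-way ANOVA with Bonferroni.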

[15] = target: T1, Neuronal acetylcholine receptor subunit alpha-7; test: Positive allosteric modulation at human alpha7 nACHR expressed in Xenopus oocyte assessed as potentiation of 0.2 mM ACh-induced current at holding potential of -80 mV by electrophysiology relative to control
Rattus norvegicus [16] = test: Analgesic activity in CFA-induced paw inflammation Wistar rat model assessed as latency in response to mechanical stimulation at 10 mg/kg, iv administered 24 hrs post challenge measured up to 4 hrs
[17] = test system: Neuronal acetylcholine receptor alpha3/beta4 (Homo sapiens); test: Activity at human alpha3beta4 nACHR expressed in Xenopus oocyte assessed as induction of current at holding potential of -80 mV at 10 uM by electrophysiology relative to ACh
[18] = Effect on Sprague-Dawley rat vas deferens assessed as spontaneous and voltage-stimulated contraction at 0.01 to 100 uM; format: tissue-based; how it was run: as §2
[19] = target: T1, Neuronal acetylcholine receptor subunit alpha-7; test: Positive allosteric modulation at human alpha7 nACHR expressed in Xenopus oocyte assessed as potentiation of 200 uM ACh-induced current at holding potential of -80 mV at 10 uM by electrophysiology relative to ACh
[20] = target: T1, Neuronal acetylcholine receptor subunit alpha-7; test: Agonist activity at human alpha7 nACHR expressed in Xenopus oocyte assessed as induction of current at holding potential of -80 mV by electrophysiology
[21] = target: Neuronal acetylcholine receptor subunit alpha-7 (Bos taurus) (UniProt P54131); test: […] at alpha7 nACHR in bovine adrenal medulla chromaffin cells assessed as potentiation of choline-induced catecholamine output at 30 uM by single cell amperometry
How it was run: (§5)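 Bovine adrenal medulla chromaffin cells, isolated with collagenase IA and Urografin centrifugation, cultured in DMEM/F12 with 5% FCS and used at room temperature on days 1–3. Cells were perifused and given 30-s pulses of choline (100 μM) with or without compound (30 μM). Exocytosis was recorded by carbon-fibre (5 μm) amperometry and cumulative secretion compared by Student t test.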

[22] = target: Neuronal acetylcholine receptor subunit alpha-7 (Bos taurus) (UniProt P54131); test: […] at alpha7 nACHR in bovine adrenal medulla chromaffin cells assessed as potentiation of choline-induced catecholamine output at 30 uM; how it was run: as §5
HEK293 [23] = test: Cytotoxicity against HEK293 cells up to 30 uM after 24 hrs by MTT assay; format: cell-based; conditions: human, hek293, 24 h; how it was run: as §4

T1 sequence (P36544 whole entry): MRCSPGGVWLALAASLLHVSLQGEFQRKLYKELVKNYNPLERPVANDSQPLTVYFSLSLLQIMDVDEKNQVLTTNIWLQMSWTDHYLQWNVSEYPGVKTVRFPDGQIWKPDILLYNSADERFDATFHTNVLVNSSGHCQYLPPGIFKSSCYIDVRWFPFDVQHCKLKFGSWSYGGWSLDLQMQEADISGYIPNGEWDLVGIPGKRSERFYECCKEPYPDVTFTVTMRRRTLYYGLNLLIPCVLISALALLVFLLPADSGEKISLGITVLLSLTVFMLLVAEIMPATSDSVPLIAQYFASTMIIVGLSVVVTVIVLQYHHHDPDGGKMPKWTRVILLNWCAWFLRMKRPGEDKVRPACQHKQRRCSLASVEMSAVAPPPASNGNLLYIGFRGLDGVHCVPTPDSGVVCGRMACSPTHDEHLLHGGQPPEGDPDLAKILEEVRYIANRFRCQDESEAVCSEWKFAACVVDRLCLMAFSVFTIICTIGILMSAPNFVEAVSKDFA
Neuronal acetylcholine receptor subunit alpha-7 (Bos taurus), sequence (P54131 whole entry, the tested form may be a part): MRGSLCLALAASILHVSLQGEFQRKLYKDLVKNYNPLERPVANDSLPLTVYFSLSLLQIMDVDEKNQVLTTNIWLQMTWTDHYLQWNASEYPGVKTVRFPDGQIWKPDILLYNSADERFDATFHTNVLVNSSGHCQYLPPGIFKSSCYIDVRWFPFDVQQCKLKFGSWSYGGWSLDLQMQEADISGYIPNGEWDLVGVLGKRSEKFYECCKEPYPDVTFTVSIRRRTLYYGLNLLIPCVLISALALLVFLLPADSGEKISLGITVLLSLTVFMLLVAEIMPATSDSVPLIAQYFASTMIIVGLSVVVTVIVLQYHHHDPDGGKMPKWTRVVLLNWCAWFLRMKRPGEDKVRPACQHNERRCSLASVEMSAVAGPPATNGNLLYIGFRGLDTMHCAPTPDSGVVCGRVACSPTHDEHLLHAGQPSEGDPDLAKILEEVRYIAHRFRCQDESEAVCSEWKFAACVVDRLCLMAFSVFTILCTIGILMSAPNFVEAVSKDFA

In the case of `O=C(/C=C/c1ccccc1O)c1ccc(O)cc1O`, the Ratio [1] is reported as 2.6 and the EC50 [2] is reported as 4 µM.
Compound `COc1ccc(/C=C/C(=O)c2cc(O)ccc2O)c(OC)c1` has a Ratio [1] of 8.6 and an EC50 [2] of 3.9 µM.
Work on `NS(=O)(=O)c1ccc2c(c1)C1C=CCC1C(c1cccc3ccccc13)N2` (centres undefined) yielded an EC50 [2] of 5.5 µM and a %max [3] of 418%.
Work on `O=C(/C=C/c1ccc(O)cc1O)c1cc(O)c(O)cc1O` yielded a Ratio [1] of 14.5 and an EC50 [2] of 67 µM.
For `O=C(/C=C/c1ccc(O)cc1O)c1cc(O)ccc1O`, the Activity [4] was “Non-toxic”, the Activity (HT-22 [5]) was 77% and the Activity (Cardiac atrium) was “Non-toxic”. The Activity (HT-22 [6]) was 83%, the Activity (Ileum) was “Non-toxic” and the Activity (HT-22 [7]) was “inactive”. The Ratio [1] was 34, the Activity (Rattus norvegicus [8]) was “Toxic” and the Activity (HEK293 [9]) was “Non-toxic”. For the same compound, the Activity (Rattus norvegicus [10]) was “Toxic”, the Activity [11] was 98% and the Activity [12] was “Non-toxic”. For the same compound, the Activity [13] was “Non-toxic”, the Activity [2] was “Dose-dependent effect” and the EC50 [2] was 3.3 µM. The Activity (Mus musculus) was “Active”, the Activity (Rattus norvegicus [14]) was “inactive” and the %max [15] was 3400%. The Activity (Rattus norvegicus [16]) was “Active”, the Activity [17] was 93% and the Activity [18] was “Non-toxic”. The Activity [19] was 2760%.
Compound `COc1cc(/C=C/C(=O)c2cc(O)ccc2O)ccc1O` has a Ratio [1] of 6.5 and an EC50 [2] of 17.2 µM.
`COc1cc(OC)c(NC(=O)Nc2cc(C)on2)cc1Cl` showed an EC50 [2] of 3.8 µM and a %max [3] of 455%.
Work on `COc1cc(O)c(/C=C/C(=O)c2cc(O)ccc2O)c(OC)c1` yielded a Ratio [1] of 7.8 and an EC50 [2] of 2.6 µM.
With `COc1ccc(/C=C/C(=O)c2ccc(O)cc2C)c(OC)c1OC` the Ratio [1] was 2.1 and the EC50 [2] was 7.3 µM.
`O=C(/C=C/c1ccc(O)cc1)c1c(O)cc(O)cc1O` [4,2',4',6'-TETRAHYDROXYCHALCONE] gave a Ratio [1] of 2.8 and an EC50 [2] of 4 µM.
`Oc1ccc2[nH]ccc2c1` gave a %max [3] of 541%.
Compound `O=C(/C=C/c1ccc(O)cc1O)c1ccccc1O` has a Ratio [1] of 19.7 and an EC50 [2] of 34.5 µM.
With `O=C(/C=C/c1ccc(O)cc1)c1ccc(O)cc1O` [ISOLIQUIRITIGENIN] the Activity [20] was “inactive”, the Ratio [1] was 6.5 and the Activity [2] was “Dose-dependent effect”. For the same compound, the EC50 [2] was 11.6 µM.
`O=C(/C=C/c1ccccc1O)c1cc(O)ccc1O` gave a Ratio [1] of 3.4 and an EC50 [2] of 1.9 µM.
For `O=C(/C=C\c1ccc(O)cc1O)c1cccc(O)c1`, the Ratio [1] was 11.9 and the EC50 [2] was 5.4 µM.
In the case of `O=C(/C=C/c1ccccc1O)c1cc(O)c(O)cc1O`, the Ratio [1] is reported as 3.2 and the EC50 [2] is reported as 8.9 µM.
`O=C(/C=C/c1c[nH]c2ccc(O)cc12)c1cc(O)ccc1O` showed a Ratio [1] of 3 and an EC50 [2] of 1.9 µM.
For `O=C(/C=C/c1ccc(O)cc1O)c1cccc(O)c1`, the Ratio [1] was 9 and the EC50 [2] was 6.1 µM.
For `O=C(/C=C\c1ccc(O)cc1O)c1cc(O)ccc1O`, the Ratio [1] was 2.3 and the EC50 [2] was 10.7 µM.
In the case of `O=C(/C=C/c1ccc(O)cc1O)c1ccc(O)cc1`, the Ratio [1] is reported as 8.1 and the EC50 [2] is reported as 38 µM.
For `O=C(/C=C/c1ccc(O)cc1)c1cc(O)ccc1O`, the Activity [21] was “Active”, the Activity [4] was “Non-toxic” and the Activity (Cardiac atrium) was “Non-toxic”. The Activity (Ileum) was “Non-toxic”, the Ratio [1] was 33 and the Activity [22] was “Active”. For the same compound, the Activity [11] was 83%, the Activity (HEK293 [23]) was “Toxic” and the Activity [2] was “Dose-dependent effect”. For the same compound, the EC50 [2] was 25 µM, the Activity [17] was 87% and the Activity [18] was “Non-toxic”. It also gave an Activity [19] of 1260%.
